The subject of data set [1] is Mycobacterium tuberculosis. The data set is described as follows: Antimycobacterial activity against Mycobacterium tuberculosis H37Rv assessed as bacterial growth inhibition. It is filed as functional.
The target in another data set is CYP2C9 (Homo sapiens, UniProt P11712). The data set is described as follows: Inhibition of CYP2C9 (unknown origin) at 0.5 uM relative to control. It is filed as ADME.
Another data set deals with Cytochrome P450 2C9 (Homo sapiens, UniProt P11712). Briefly: Inhibition of CYP2C9 (unknown origin). The class given is ADME.
Chain of Cytochrome P450 2C9 (P11712 whole entry): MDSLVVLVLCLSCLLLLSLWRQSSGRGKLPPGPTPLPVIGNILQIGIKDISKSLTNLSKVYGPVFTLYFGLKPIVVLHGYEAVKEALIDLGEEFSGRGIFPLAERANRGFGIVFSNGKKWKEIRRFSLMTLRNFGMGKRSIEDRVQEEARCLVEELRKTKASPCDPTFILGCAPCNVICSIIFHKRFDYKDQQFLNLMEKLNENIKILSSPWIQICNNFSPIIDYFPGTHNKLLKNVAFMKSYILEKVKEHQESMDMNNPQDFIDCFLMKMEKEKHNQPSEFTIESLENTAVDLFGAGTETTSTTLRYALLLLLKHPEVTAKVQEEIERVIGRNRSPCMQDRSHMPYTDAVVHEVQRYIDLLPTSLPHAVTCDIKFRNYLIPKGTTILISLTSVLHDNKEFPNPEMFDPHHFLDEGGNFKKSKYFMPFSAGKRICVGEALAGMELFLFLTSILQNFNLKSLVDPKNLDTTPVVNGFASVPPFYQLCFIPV
The next data set has as its system Vero. The data set is described as follows: Cytotoxicity against African green monkey Vero cells assessed as reduction in cell viability. It is filed as cell-based. The note with it: Chlorocebus sabaeus. An outline of the steps:
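Vero cells exposed to the compounds; IC50 taken as the concentration inhibiting 50% of cell growth relative to an untreated control.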

Molecules are shown by their SMILES. In brackets after ≈: the same amount, converted by molar mass.

Chain of CYP2C9 (P11712 whole entry): as above

Broadly, the MIC90 is the lowest concentration that inhibits either 90% of growth or 90% of the strains tested, depending on the study. `Nc1ccc(S(=O)(=O)Nc2nc3ccccc3o2)cc1`: in data set [1], the MIC90 is above 32 µg/mL. On to `CN(c1ccnn1-c1ccccc1)S(=O)(=O)c1ccc(N)cc1`, for which the MIC90 in data set [1] was above 32 µg/mL. In general, inhibition refers to the relative decrease from the control value, in per cent. With `Cc1ccc(-c2ccc(-n3nccc3NS(=O)(=O)c3ccc(N)cc3)cc2)cc1`, in data set [1], the MIC90 was determined as 31 µg/mL (≈ 76.7 µM). For the same compound, at 0.5 µM the inhibition on CYP2C9 was 2.2%.

Take `Nc1ccc(S(=O)(=O)Nc2ccc3cnn(-c4ccccc4)c3c2)cc1`: in data set [1], the MIC90 is above 32 µg/mL. Turning to `Nc1ccc(S(=O)(=O)Nc2nc3ccccc3s2)cc1`, the MIC90 in data set [1] is 14.3 µg/mL (≈ 46.7 µM). The compound also displayed an inhibition at 0.5 µM against CYP2C9 of 4.8%. `Nc1ccc(S(=O)(=O)Nc2ccnn2-c2ccc([N+](=O)[O-])cc2)cc1`: the MIC90 in data set [1] was determined as 10.3 µg/mL (≈ 28.7 µM). As to `Nc1ccc(S(=O)(=O)Nc2cc(-c3ccccc3)nn2-c2ccccc2)cc1`, the MIC90 in data set [1] was above 32 µg/mL. On to `Nc1ccc(S(=O)(=O)Nc2ccc3scnc3c2)cc1`, for which, in data set [1], the MIC90 was above 32 µg/mL. Take `CNc1ccc(S(=O)(=O)Nc2ccnn2-c2ccccc2)cc1`: the MIC90 in data set [1] was above 32 µg/mL. On to `CC(C)(C)c1cc(NS(=O)(=O)c2ccc(N)cc2)n(-c2ccccc2)n1`, for which the MIC90 in data set [1] was above 32 µg/mL. Consider `Cc1ccc(C)c(-n2nccc2NS(=O)(=O)c2ccc(N)cc2)c1`, for which, in data set [1], the MIC90 was above 32 µg/mL. On the same count and under the same terms, under `Nc1ccc(S(=O)(=O)Nc2ccnn2-c2ccc(C(F)(F)F)cc2)cc1` stands above 32 µg/mL; under `O=C(c1ccc(S(=O)(=O)Nc2ccnn2-c2ccccc2)cc1)N1CCNCC1`, above 32 µg/mL. Take `Nc1ccc(S(=O)(=O)Nc2nc3ccc(-c4ccccc4)cc3s2)cc1`: in data set [1], the MIC90 was above 32 µg/mL. As for `Nc1ccc(S(=O)(=O)Nc2ccnn2-c2ccc(-c3ccccc3)cc2)cc1`, in data set [1], the MIC90 was above 32 µg/mL. Regarding `O=C(c1ccc(S(=O)(=O)Nc2ccnn2-c2ccccc2)cc1)N1CCCCC1`, the MIC90 in data set [1] turned out to be 30.1 µg/mL (≈ 73.4 µM). Also, at CYP2C9, the inhibition at 0.5 µM was 0.2%.

With `COc1ccc(-c2ccc(-n3nccc3NS(=O)(=O)c3ccc(N)cc3)cc2)cc1`, the MIC90 in data set [1] is above 32 µg/mL.

On to `COc1ccc(-c2ccc3nc(NS(=O)(=O)c4ccc(N)cc4)sc3c2)cc1`, for which the MIC90 in data set [1] was above 32 µg/mL. In the case of `O=S(=O)(Nc1ccnn1-c1ccccc1)c1ccc(N2CCCCC2)cc1`, the MIC90 in data set [1] was above 32 µg/mL. In the case of `CC(=O)Nc1ccc(S(=O)(=O)Nc2ccnn2-c2ccccc2)cc1`, the MIC90 in data set [1] was above 32 µg/mL. Regarding `Nc1ccc(S(=O)(=O)Nc2ccnn2Cc2ccccc2)cc1`, the MIC90 in data set [1] was above 32 µg/mL. On to `Nc1ccc(S(=O)(=O)Nc2ccnn2-c2ccccc2)cc1F`, for which the MIC90 in data set [1] was above 32 µg/mL. With `Cc1cccc(-n2nccc2NS(=O)(=O)c2ccc(N)cc2)c1`, the MIC90 in data set [1] came out at 12.2 µg/mL (≈ 37.2 µM).

Turning to `Nc1cccc(S(=O)(=O)Nc2ccnn2-c2ccccc2)c1`, the MIC90 in data set [1] was above 32 µg/mL.

Regarding `Nc1ccc(S(=O)(=O)Nc2ccnn2C2CCCCC2)cc1`, the MIC90 in data set [1] is above 32 µg/mL. In general, IC50 refers to the concentration needed to halve the response being measured. For the compound `COc1ccc(-n2nccc2NS(=O)(=O)c2ccc(N)cc2)cc1`, the MIC90 in data set [1] was 5.69 µg/mL (≈ 16.5 µM). The inhibition at 0.5 µM at CYP2C9 is 9.1%. The IC50 against Cytochrome P450 2C9 is 11.5 µM; in the data set with Vero, above 64 µg/mL. As to `Nc1ccc(S(=O)(=O)Nc2ccnn2-c2ccc(F)cc2)cc1`, the MIC90 in data set [1] was 6.88 µg/mL (≈ 20.7 µM). On CYP2C9, this compound displayed an inhibition at 0.5 µM of 45.7%. For the same compound, the IC50 with Vero was above 64 µg/mL. `O=C(c1ccc(S(=O)(=O)Nc2ccnn2-c2ccccc2)cc1)N1CCSCC1`: the MIC90 in data set [1] is above 32 µg/mL. As for `COc1cc(N)ccc1S(=O)(=O)Nc1ccnn1-c1ccccc1`, the MIC90 in data set [1] is above 32 µg/mL. On the same count and under the same terms, the figure for `Nc1ccc(S(=O)(=O)Nc2ccnn2-c2cccc(F)c2)cc1` is 7.93 µg/mL (≈ 23.9 µM); for `Nc1ccc(-c2ccc(S(=O)(=O)Nc3ccnn3-c3ccccc3)cc2)cc1` it is above 32 µg/mL; for `CCc1cc(NS(=O)(=O)c2ccc(N)cc2)n(-c2ccccc2)n1` it is above 32 µg/mL. Same read-out and setting: under `Nc1ccc(S(=O)(=O)Nc2sccc2-c2ccccc2)cc1` stands above 32 µg/mL. In the case of `Cc1ccc(-n2nccc2NS(=O)(=O)c2ccc(N)cc2)cc1`, the MIC90 in data set [1] came out at 7.33 µg/mL (≈ 22.3 µM). Also, testing at 0.5 µM at CYP2C9 gave an inhibition of 52.3%. Further, in the data set on Vero, the IC50 is above 64 µg/mL.

For `Nc1ccc(S(=O)(=O)Nc2ccnn2-c2ccc(Br)cc2)cc1`, the MIC90 in data set [1] worked out at 14.5 µg/mL (≈ 37 µM). As to `Nc1ccc(S(=O)(=O)Nc2ccnn2C2CCCC2)cc1`, the MIC90 in data set [1] is above 32 µg/mL. In the case of `NNC(=O)c1ccncc1` [ISONIAZID], the MIC90 in data set [1] stood at 0.02 µg/mL (≈ 0.146 µM). On to `Nc1ccc(S(=O)(=O)Nc2ccnn2-c2ccccc2)cc1` [SULFAPHENAZOLE], for which the MIC90 in data set [1] was 5.51 µg/mL (≈ 17.5 µM). This compound yielded an inhibition at 0.5 µM against CYP2C9 of 48.3%. For the same compound, the IC50 with Vero was above 64 µg/mL. Turning to `Cc1cc(NS(=O)(=O)c2ccc(N)cc2)n(-c2ccccc2)n1` [SULFAZAMET], in data set [1], the MIC90 was 15.4 µg/mL (≈ 46.8 µM). On CYP2C9, this compound displayed an inhibition at 0.5 µM of 45%.

The record behind these values is ChEMBL document CHEMBL4732257, “The optimization and characterization of functionalized sulfonamides derived from sulfaphenazole against Mycobacterium tuberculosis with reduced CYP 2C9 inhibition” (Bioorg Med Chem Lett, 2021).
